Test results published in ChEMBL document CHEMBL1124344, “5-Piperazinylalkyl-2(3H)-oxazolones with neuroleptic activity” (J Med Chem, 1989).

Key:
Mus musculus [1] = assay: Suppression of aggressive behavior, after 5 hour of peroral administration in mouse at a dose of 10 mg/kg; format: functional; conditions: route oral
Outline: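 Male mice made aggressive by about 1 month of isolation in individual black cages plus weekly testosterone cyclopentylpropionate 250 mg/kg sc. Pairs preselected for aggressiveness shortly before oral dosing 1 or 5 h beforehand; attack on a nonisolated male within 15 min scored. ED50 is the dose suppressing aggression in 50% of animals.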

Rattus norvegicus [2] = species on record: Rattus norvegicus; assay: animal or person; conditions: po, read-out: Inhibition
Mus musculus [3] = assay: Suppression of aggressive behavior, after 1 hour of peroral administration in mouse; format: functional; conditions: po
Outline: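 Male mice made aggressive by isolation in individual black cages for about 1 month plus weekly testosterone cyclopentylpropionate 250 mg/kg sc; pairs preselected for attack on a nonisolated male within 15 min. Oral dosing (arabic gum, 10 mL/kg) 1 or 5 h before test, overnight fast. ED50 = dose suppressing aggression in 50% of animals, probit analysis.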

Mus musculus [4] = assay: Anticonvulsant activity against electroshock-induced convulsions, after 1 hour of peroral administration in mouse at a dose of 26 mg/kg; format: functional; conditions: route oral
Outline: (§1)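 Male mice dosed orally (arabic gum, 10 mL/kg) 1 or 5 h before challenge with tryptamine 100 mg/kg iv, pentylenetetrazol 110 mg/kg ip, or maximal electroshock. Protection means no bilateral forepaw clonic seizures and head twitches (tryptamine) or no tonic hind-limb extension (others). ED50 protects 50% of mice.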

Rattus norvegicus [5] = assay: Inhibition against conditioned avoidance response, after 1 hour of peroral administration in rats; format: functional; conditions: po
Outline: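 Male rats were trained in a shuttle box to avoid grid-floor shock by crossing compartments during a warning period. Dosing was oral as a gum arabic suspension at 10 mL/kg after an overnight fast. Percent inhibition was computed against a pretraining test. ED50 is the dose giving 50% inhibition.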

Mus musculus [6] = assay: Inhibition of spontaneous motor activity, after 5 hour of peroral administration in mouse; format: functional; conditions: po
Outline: (§2)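 Mice fasted overnight, then dosed orally with compound (weighed as base) suspended in arabic gum, 10 mL/kg, with vehicle controls; 1 h pretreatment for screening tests, 1 or 5 h for others. Groups of five; locomotor activity counted 10 min in photocell activity cage, at least two groups per dose. ED50 = dose giving 50% inhibition versus controls, by probit analysis.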

Rattus norvegicus [7] = assay: Antagonistic activity against apomorphine-induced stereotypy, after 5 hour of peroral administration in rats at a dose of 80 mg/kg; conditions: po, read-out: Inhibition
Mus musculus [8] = assay: Inhibitory activity against tremorine-induced tremors, after 5 hour of peroral administration in mouse; format: functional; conditions: po
Rattus norvegicus [9] = assay: Activity to evoke catalepsy, after 1 hour of peroral administration in rats; format: functional; conditions: po
Outline: (§3)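 Rats fasted overnight and given oral doses in arabic gum suspension (10 mL/kg), 1 h before screening or 1 and 5 h before profile testing. Forelegs placed on a horizontal bar 7 cm high, three times at 5-min intervals. Immobility of at least 15 s counts as catalepsy. ED50 is the dose giving catalepsy in 50% of rats, by probit analysis. Parenthetical entries give the maximal dose and percent activity.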

Mus musculus [10] = assay: Effect on skeletal muscle tone, after 1 hour of peroral administration in mouse; format: functional; conditions: Muscle tissue, po
Outline: (§4)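 Male mice suspended by forepaws from a 1.8-mm wire stretched 15 cm above a plane. Trained normal mice touch the wire with a hind paw within 2 s (traction) and hang at least 1 min (suspension). Oral dosing 1 or 5 h before. ED50 is the dose making 50% of mice fall without traction and suspension.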

[11] = Lethal dose in mice (LD50) following i.p. dosing; format: toxicity, organism-based; conditions: mouse, in vivo, ip
Outline: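 Acute toxicity tested in mice by the intraperitoneal route. LD50 is the dose killing 50% of treated mice, computed by Finney probit analysis; values are approximate.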

Rattus norvegicus [12] = assay: Inhibition against conditioned avoidance response, after 5 hour of peroral administration in rats at a dose of 20 mg/kg; conditions: po, read-out: Inhibition
Mus musculus [13] = assay: Antagonistic activity against amphetamine-induced Hypermobility in mouse by administering perorally; format: functional; conditions: po
Outline: (§5)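 Male mice in groups of five, fasted overnight, given oral drug in arabic gum suspension (10 mL/kg) 1 or 5 h ahead. Amphetamine 4 mg/kg ip given 30 min after drug. Ten minutes later locomotion is recorded for 15 min in a photocell actophotometer. ED50 is 50% reduction versus control hypermotility, by probit analysis. Parenthetical entries give the maximal dose and percent activity.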

Mus musculus [14] = assay: Inhibition of spontaneous motor activity in mouse, by administering perorally; format: functional; conditions: po; outline: as §2
Mus musculus [15] = assay: Anticonvulsant activity against tryptamine-induced convulsions, after 1 hour of peroral administration in mouse; format: functional; conditions: po
Outline: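 Compounds were dosed as bases suspended in arabic gum at 10 mL/kg orally, after an overnight fast, with vehicle controls. Protection meant no bilateral forepaw clonic seizures or head twitches (tryptamine), or no tonic hind-limb extension (the other two). ED50 is the dose protecting 50%, by probit analysis.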

Mus musculus [16] = assay: Activity of inclined screen in mouse, after 5 hour of peroral administration in mouse; format: functional
Outline: (§6)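 Male mice placed for 1 h on a wire screen inclined 60°, just after oral dosing and 4 h later; ataxic or relaxed mice slide off. Fasted overnight, 10 per dose, vehicle controls. Compounds weighed as bases, suspended in arabic gum, 10 mL/kg orally; ED50 by Finney probit analysis.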

Rattus norvegicus [17] = assay: Antagonistic activity against apomorphine-induced stereotypy in rats, by administering perorally at a dose of 80 mg/kg; conditions: po, read-out: Inhibition
Mus musculus [18] = assay: Effect on skeletal muscle tone, after 5 hour of peroral administration in mouse; format: functional; conditions: Muscle tissue, po
Outline: (§7)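 Male mice were placed for 1 h on a 60° inclined wire screen just after dosing and 4 h later. In a second test, trained mice hung by the forepaws from a horizontal 1.8 mm wire 15 cm up; normal mice touch it with a hind paw within 2 s and stay ≥1 min. ED50 is the dose making 50% fall. Dosing was oral in gum arabic suspension at 10 mL/kg after an overnight fast.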

Mus musculus [19] = assay: Antagonistic activity against amphetamine-induced hypermotility, after 1 hour of peroral administration in mouse; format: functional; conditions: po; outline: as §5
Mus musculus [20] = assay: Contractile activity in skeletal muscles, after 1 hour of peroral administration in mouse; format: functional; conditions: Muscle tissue, po; outline: as §7
Mus musculus [21] = assay: Potentiation against pentobarbital-induced sleeping, after 1 hour of peroral administration in mouse; format: functional; conditions: po
Outline: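 Female mice fasted overnight, dosed orally 1 or 5 h beforehand as arabic gum suspension, 10 mL/kg, with vehicle controls. Subhypnotic pentobarbital 10 mg/kg iv; 3 min later placed on back, effect scored as complete loss of righting reflex for at least 15 s. ED50 = dose producing this in 50% of mice, probit analysis.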

Mus musculus [22] = assay: Antagonistic activity against amphetamine-induced hypermotility, after 5 hour of peroral administration in mouse; format: functional; conditions: po; outline: as §5
Mus musculus [23] = assay: Inhibitory activity against tremorine-induced salivation, after 1 hour of peroral administration in mouse; format: functional; conditions: po
Outline: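 Male mice fasted overnight, dosed orally with arabic gum suspension (10 mL/kg) 1 or 5 h before test, vehicle controls included. Tremorine 20 mg/kg ip given 1 h after compounds; central (tremor) and peripheral (salivation) parasympathetic signs recorded. ED50 = dose protecting 50% of animals, by probit analysis.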

Mus musculus [24] = assay: Activity of inclined screen in mouse, after 1 hour of peroral administration in mouse; format: functional; outline: as §6
Rattus norvegicus [25] = assay: Antagonistic activity against amphetamine-induced stereotypy, after 1 hour of peroral administration in rats at a dose of 20 mg/kg; conditions: po, read-out: Inhibition
Rattus norvegicus [26] = assay: Antagonistic activity against apomorphine-induced stereotypy, after 1 hour of peroral administration in rats at a dose of 80 mg/kg; conditions: po, read-out: Inhibition
Mus musculus [27] = assay: Contractile activity in skeletal muscles, after 5 hour of peroral administration in mouse at a dose of 40 mg/kg; format: functional; conditions: Muscle tissue, route oral; outline: as §4
Mus musculus [28] = assay: Anticonvulsant activity against tryptamine-induced convulsions, after 5 hour of peroral administration in mouse at a dose of 40 mg/kg; format: functional; conditions: route oral; outline: as §1
Mus musculus [29] = assay: Anticonvulsant activity against pentylenetetrazole-induced convulsions, after 1 hour of peroral administration in mouse at a dose of 40 mg/kg; format: functional; conditions: route oral; outline: as §1
Mus musculus [30] = assay: Inhibitory activity against tremorine-induced tremors, after 1 hour of peroral administration in mouse; format: functional; conditions: po
Outline: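 Male mice given oral drug, then tremorine 20 mg/kg ip 1 h later; central tremor and peripheral salivation recorded. ED50 is the dose protecting 50% of animals from tremorine effects, by probit analysis.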

Mus musculus [31] = assay: Anticonvulsant activity against pentylenetetrazole-induced convulsions, after 5 hour of peroral administration in mouse at a dose of 40 mg/kg; format: functional; conditions: route oral; outline: as §1
Rattus norvegicus [32] = assay: Antagonistic activity against amphetamine-induced stereotypy, after 5 hour of peroral administration in rats at a dose of 20 mg/kg; conditions: po, read-out: Inhibition
Mus musculus [33] = assay: Inhibition against apomorphine-induced climbing, after 1 hour of peroral administration in mouse; format: functional; conditions: po
Outline: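 Mice were dosed orally (gum arabic suspension, 10 mL/kg, fasted), then given apomorphine 1 mg/kg sc and placed in cylindrical cages with vertical metal bars. Climbing was scored 0 for four paws on the floor, 1 for forefeet on the wall, 2 for four paws on the wall. ED50 is the dose halving the control score.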

Rattus norvegicus [34] = assay: Body weight gain, after 1 hour of peroral administration in rats; format: functional; conditions: po
Outline: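 Female rats (250–280 g), individually caged, on 22-h food deprivation with pellets 10–12 a.m.; weighed before and after eating. After 30–40 days training, oral drug given 1 h before the 2-h feeding. Weight gain expressed as percent of the two preceding control days; ED50 is the dose giving 50% reduction.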

Mus musculus [35] = assay: Inhibition of spontaneous motor activity, after 1 hour of peroral administration in mouse; format: functional; conditions: po; outline: as §2
Rattus norvegicus [36] = assay: Antagonistic activity against apomorphine-induced stereotypy in rats, by administering perorally at a dose of 20 mg/kg; format: functional; conditions: route oral
Outline: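 Male rats fasted overnight and given oral doses in arabic gum suspension (10 mL/kg) 1 h, or 1 and 5 h, before challenge. Apomorphine 3 mg/kg iv, with stereotypy observed 20 min later. ED50 is the dose inhibiting stereotypy in 50% of rats, per Janssen's method. Parenthetical entries give the maximal dose and percent activity.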

Rattus norvegicus [37] = assay: Activity to evoke catalepsy in rats, by administering perorally at a dose of 20 mg/kg; format: functional; conditions: route oral, read-out: Inhibition; outline: as §3
Mus musculus [38] = assay: Inhibition of spontaneous motor activity in mice, by administering perorally at a dose of 10 mg/kg; format: functional; conditions: route oral
Outline: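 Mice in groups of five were dosed orally with gum arabic suspensions at 10 mL/kg after an overnight fast, with a vehicle control group. Locomotion was counted for 10 min in a photocell activity cage, in at least two groups per dose. ED50, by probit analysis, is the dose giving 50% inhibition against controls.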

Mus musculus [39] = assay: Antagonistic activity against amphetamine-induced Hypermobility in mice, by administering perorally at a dose of 10 mg/kg; format: functional; conditions: route oral; outline: as §5

CN1CCN(C2=Nc3cc(Cl)ccc3Nc3ccccc32)CC1 [CLOZAPINE]
inhibition in vivo at 10 mg/kg (Mus musculus [1]): 0% | inhibition in vivo at 26 mg/kg (Rattus norvegicus [2]): 37% | ED50 (Mus musculus [3]): 3.5 mg/kg | inhibition in vivo at 26 mg/kg (Mus musculus [4]): 37% | ED50 (Rattus norvegicus [5]): 8.6 mg/kg | ED50 (Mus musculus [6]): 23 mg/kg | inhibition in vivo at 80 mg/kg (Rattus norvegicus [7]): 0% | ED50 (Mus musculus [8]): 30 mg/kg | ED50 (Rattus norvegicus [9]): 34 mg/kg | ED50 (Mus musculus [10]): 9.2 mg/kg | LD50 [11]: 100 mg/kg | inhibition in vivo at 20 mg/kg (Rattus norvegicus [12]): 0% | ED50 (Mus musculus [13]): 4.5 mg/kg | ED50 (Mus musculus [14]): 4.2 mg/kg | ED50 (Mus musculus [15]): 10.3 mg/kg | ED50 (Mus musculus [16]): 18.8 mg/kg | inhibition in vivo at 80 mg/kg (Rattus norvegicus [17]): 30% | ED50 (Mus musculus [18]): 30 mg/kg | ED50 (Mus musculus [19]): 4.5 mg/kg | ED50 (Mus musculus [20]): 40 mg/kg | ED50 (Mus musculus [21]): 6.6 mg/kg | ED50 (Mus musculus [22]): 20.1 mg/kg | ED50 (Mus musculus [23]): 6.9 mg/kg | ED50 (Mus musculus [24]): 9.3 mg/kg | inhibition in vivo at 20 mg/kg (Rattus norvegicus [25]): 20% | inhibition in vivo at 80 mg/kg (Rattus norvegicus [26]): 30% | inhibition in vivo at 40 mg/kg (Mus musculus [27]): 10% | inhibition in vivo at 40 mg/kg (Mus musculus [28]): 0% | inhibition in vivo at 40 mg/kg (Mus musculus [29]): 0% | ED50 (Mus musculus [30]): 30 mg/kg | inhibition in vivo at 40 mg/kg (Mus musculus [31]): 0% | inhibition in vivo at 20 mg/kg (Rattus norvegicus [32]): 0% | ED50 (Mus musculus [33]): 12 mg/kg | ED50 (Rattus norvegicus [34]): 8 mg/kg | ED50 (Mus musculus [35]): 4.2 mg/kg

Oc1nc(-c2ccc(-c3ccccc3)cc2)c(CCN2CCN(c3ccccc3)CC2)o1
inhibition in vivo at 20 mg/kg (Rattus norvegicus [36]): 0% | percent of rats showing catalepsy at 20 mg/kg (Rattus norvegicus [37]): 0% | inhibition in vivo at 10 mg/kg (Mus musculus [38]): 32% | LD50 [11]: 750 mg/kg | inhibition in vivo at 10 mg/kg (Mus musculus [39]): 33%
